{"source": "ChEMBL document CHEMBL5230083", "about": "“Novel 2, 5-diketopiperazine derivatives as potent selective histone deacetylase 6 inhibitors: Rational design, synthesis and antiproliferative activity” (Eur J Med Chem, 2020)", "key": {"[1]": {"assay": "Inhibition of full length HDAC1/MTA1 (162 to 354 residues) (unknown origin) transfected in HEK293F cells using BOC-Lys-AMC as substrate incubated for 30 mins by fluorescence based analysis", "parameters": "species or system Homo sapiens"}, "[2]": {"target": "T1, Protein deacetylase HDAC6 (Homo sapiens, UniProt Q9UBN7)", "T1 sequence (Q9UBN7 whole entry)": "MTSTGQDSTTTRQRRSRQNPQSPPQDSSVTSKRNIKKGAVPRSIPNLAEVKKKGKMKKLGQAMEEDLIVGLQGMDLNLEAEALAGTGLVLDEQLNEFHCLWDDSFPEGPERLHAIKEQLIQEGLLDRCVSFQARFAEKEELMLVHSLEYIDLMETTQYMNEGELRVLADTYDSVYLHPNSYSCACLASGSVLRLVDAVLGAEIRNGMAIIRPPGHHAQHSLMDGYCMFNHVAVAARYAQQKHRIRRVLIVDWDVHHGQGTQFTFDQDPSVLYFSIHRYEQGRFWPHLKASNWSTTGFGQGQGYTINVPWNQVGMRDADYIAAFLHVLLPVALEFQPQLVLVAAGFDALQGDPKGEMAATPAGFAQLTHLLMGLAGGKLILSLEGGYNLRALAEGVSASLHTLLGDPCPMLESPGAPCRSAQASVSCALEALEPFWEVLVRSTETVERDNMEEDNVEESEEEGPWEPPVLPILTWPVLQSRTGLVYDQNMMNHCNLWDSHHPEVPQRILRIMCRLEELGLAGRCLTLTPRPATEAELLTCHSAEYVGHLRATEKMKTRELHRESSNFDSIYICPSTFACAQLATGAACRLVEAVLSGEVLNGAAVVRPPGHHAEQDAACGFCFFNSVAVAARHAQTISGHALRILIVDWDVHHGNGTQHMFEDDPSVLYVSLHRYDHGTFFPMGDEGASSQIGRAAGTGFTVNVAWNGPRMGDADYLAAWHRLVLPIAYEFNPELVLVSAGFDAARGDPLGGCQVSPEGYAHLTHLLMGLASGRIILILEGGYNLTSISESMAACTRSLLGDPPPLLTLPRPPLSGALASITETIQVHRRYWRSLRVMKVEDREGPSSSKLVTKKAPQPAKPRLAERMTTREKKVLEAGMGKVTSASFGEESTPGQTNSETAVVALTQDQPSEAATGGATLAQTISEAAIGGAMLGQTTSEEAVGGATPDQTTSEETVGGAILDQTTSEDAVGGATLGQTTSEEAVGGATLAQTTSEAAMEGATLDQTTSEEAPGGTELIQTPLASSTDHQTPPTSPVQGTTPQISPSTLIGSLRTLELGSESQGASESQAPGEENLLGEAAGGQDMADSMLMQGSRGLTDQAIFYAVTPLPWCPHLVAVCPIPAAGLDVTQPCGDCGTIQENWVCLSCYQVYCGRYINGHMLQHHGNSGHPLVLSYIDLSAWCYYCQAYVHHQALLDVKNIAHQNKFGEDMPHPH", "assay": "Inhibition of HDAC6 (unknown origin) using Fluor de lys as substrate by fluorescence based analysis"}, "[3]": {"target": "Histone deacetylase 1 (Homo sapiens, UniProt Q13547)", "sequence (Q13547 whole entry)": "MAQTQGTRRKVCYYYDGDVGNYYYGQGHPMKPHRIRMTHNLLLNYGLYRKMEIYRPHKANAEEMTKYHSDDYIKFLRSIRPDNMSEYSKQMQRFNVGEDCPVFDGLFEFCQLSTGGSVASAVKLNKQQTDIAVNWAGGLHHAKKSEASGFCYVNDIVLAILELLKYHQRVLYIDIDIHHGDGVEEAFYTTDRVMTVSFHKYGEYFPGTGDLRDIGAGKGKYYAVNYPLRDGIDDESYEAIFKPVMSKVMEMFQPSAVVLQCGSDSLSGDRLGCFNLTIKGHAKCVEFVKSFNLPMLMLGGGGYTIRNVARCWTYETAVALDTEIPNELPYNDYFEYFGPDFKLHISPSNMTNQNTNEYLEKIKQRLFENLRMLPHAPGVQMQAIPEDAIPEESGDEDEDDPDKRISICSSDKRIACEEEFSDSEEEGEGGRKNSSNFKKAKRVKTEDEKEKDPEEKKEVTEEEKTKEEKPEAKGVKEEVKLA", "assay": "Inhibition of HDAC1 (unknown origin) using Fluor de lys as substrate by fluorescence based analysis"}, "[4]": {"target": "T2, Histone deacetylase 8 (Homo sapiens, UniProt Q9BY41)", "T2 sequence (Q9BY41 whole entry)": "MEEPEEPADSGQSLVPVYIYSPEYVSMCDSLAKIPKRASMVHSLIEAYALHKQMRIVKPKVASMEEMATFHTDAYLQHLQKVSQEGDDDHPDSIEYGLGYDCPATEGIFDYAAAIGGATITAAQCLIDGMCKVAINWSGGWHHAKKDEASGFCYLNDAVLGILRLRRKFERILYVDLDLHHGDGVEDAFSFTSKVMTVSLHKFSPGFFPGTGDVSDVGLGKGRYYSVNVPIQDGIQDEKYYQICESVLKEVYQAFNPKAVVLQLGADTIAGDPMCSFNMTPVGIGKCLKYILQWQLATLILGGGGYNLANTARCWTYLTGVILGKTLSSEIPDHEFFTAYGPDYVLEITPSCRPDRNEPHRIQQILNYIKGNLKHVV", "assay": "(§1) Inhibition of HDAC8 (unknown origin) using Fluor de lys as substrate by fluorescence based analysis"}, "[5]": {"species": "Homo sapiens", "assay": "Selectivity index, ratio of IC50 for inhibition of HDAC1 (unknown origin) to IC50 for inhibition of HDAC6 (unknown origin)", "summary_of_the_method": "(§2)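 Ratio of IC50 values, each from a Fluor de Lys fluorogenic HDAC assay run in duplicate.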"}, "[6]": {"species": "Homo sapiens", "assay": "Selectivity index, ratio of IC50 for inhibition of HDAC8 (unknown origin) to IC50 for inhibition of HDAC6 (unknown origin)", "summary_of_the_method": "as §2"}, "[7]": {"target": "Histone deacetylase 8 (Homo sapiens) (UniProt Q9BY41)", "assay": "as §1"}, "[8]": {"tested_on": "RPMI-8226", "assay": "cells", "format": "functional, cell-based", "conditions": "Homo sapiens, RPMI-8226, 72 h"}, "[9]": {"tested_on": "U-266", "assay": "cells", "format": "functional, cell-based", "conditions": "Homo sapiens, U-266, 72 h"}, "[10]": {"assay": "Microsomal stability in human liver microsomes assessed as half life at 0.5 uM prewarmed for 5 mins followed by NADPH addition and measured for 90 mins by LC-MS/MS analysis", "format": "ADME, Microsome", "conditions": "time 95 min", "summary_of_the_method": "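Incubation held 0.8 mg/mL human liver microsomes, MgCl2, potassium phosphate buffer pH 7.4 and 0.5 μM compound. After 5 min prewarming at 37 °C, NADPH started the reaction.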"}, "[11]": {"assay": "Cytotoxicity against human HS5 cells assessed as inhibition of cell growth incubated for 72 hrs by alamar blue assay", "format": "toxicity, cell-based", "summary_of_the_method": "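Cells were grown in IMDM with 20% FBS and penicillin/streptomycin at 37 °C in 5% CO2. Drug-treated cells were incubated 72 h. Alamar blue (1 mM solution) was then added for 5–6 h, and fluorescence read at 530/590 nm.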"}, "[12]": {"tested_on": "A549", "assay": "Antiproliferative activity against human A549 cells assessed as inhibition of cell growth incubated for 72 hrs by alamar blue assay", "format": "functional, cell-based", "conditions": "A549, 72 h", "summary_of_the_method": "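Cells grown in IMDM with 20% FBS and penicillin/streptomycin at 37 °C, 5% CO2. Compound added to plated cells for 72 h. Alamar blue (1 mM solution) then added for 5–6 h, and fluorescence read at 530/590 nm. IC50 derived for single-agent treatment.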"}, "[13]": {"tested_on": "A549", "assay": "Antiproliferative activity against human A549 cells assessed as inhibition of cell growth incubated for 72 hrs in presence of (R)-4-((3,4-dibenzyl-2,5-dioxopiperazin-1-yl)methyl)-N-hydroxybenzamide by alamar blue assay", "format": "functional, cell-based", "conditions": "A549, 72 h", "summary_of_the_method": "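Alamar blue assay in IMDM/20% FBS at 37 °C, 5% CO2. Cells were exposed to the two agents together for 72 h, with 5–6 h Alamar blue and fluorescence at 530/590 nm. IC50 in combination was determined. CI50 = IC50Ac/IC50As + IC50Bc/IC50Bs, comparing combination with single-agent IC50s.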"}}, "note": "pIC50: −log10 of the molar value. Where a name gives a salt, the structure may show the parent alone. Active and inactive are the calls of the source. The rule behind the calls is not given here. Square brackets hold non-standard residues; d marks the D form. Peptide text beside a SMILES is read from it. * marks the point of attachment. Asu = N[C@@H](CCCCCC(=O)O)C(=O)O; X1 = CC(=O)[C@H](Cc1cnc[nH]1)N*; NHOH = ON*"}
{"smiles": "CC(=O)[C@H](Cc1cnc[nH]1)NC(=O)[C@H](CCCN=C(N)N)NC(=O)[C@H](CCCCCC(=O)NO)NC(=O)CNC(=O)CN", "note": "(H-GG[Asu](NHOH)R-X1)", "values": [{"measurement": "pIC50", "setting": "[1]", "value": 6.47}]}
{"smiles": "O=C1CN(Cc2ccc(C(=O)NO)cc2)C(=O)[C@H](Cc2c[nH]c3ccccc23)N1", "values": [{"measurement": "pIC50", "setting": "[2]", "value": 8.18}, {"measurement": "pIC50", "setting": "[3]", "value": 5.19}, {"measurement": "pIC50", "setting": "[4]", "value": 6.95}]}
{"smiles": "O=C1CN(Cc2ccc(C(=O)NO)cc2)C(=O)[C@H](Cc2ccccc2)N1", "values": [{"measurement": "pIC50", "setting": "[2]", "value": 7.76}, {"measurement": "Ratio IC50", "setting": "[5]", "value": 411}, {"measurement": "Ratio IC50", "setting": "[6]", "value": 0.9}, {"measurement": "pIC50", "setting": "[3]", "value": 5.14}, {"measurement": "pIC50", "setting": "[4]", "value": 7.81}]}
{"smiles": "O=C1CN(Cc2cccc(C(=O)NO)c2)C(=O)[C@H](Cc2ccccc2)N1", "values": [{"measurement": "pIC50", "setting": "[2]", "value": 5.38}, {"measurement": "inhibition", "setting": "[3]", "value": "inactive"}, {"measurement": "inhibition", "setting": "[7]", "value": "inactive"}]}
{"smiles": "COc1cccc(CN2C(=O)CN(Cc3ccc(C(=O)NO)cc3)C(=O)[C@H]2Cc2ccccc2)c1", "values": [{"measurement": "pIC50", "setting": "[2]", "value": 7.86}, {"measurement": "Ratio IC50", "setting": "[5]", "value": 591}, {"measurement": "Ratio IC50", "setting": "[6]", "value": 12}, {"measurement": "pIC50", "setting": "[3]", "value": 5.09}, {"measurement": "pIC50", "setting": "[4]", "value": 6.77}]}
{"smiles": "O=C(CCCCCCNC(=O)c1cnc(N(c2ccccc2)c2ccccc2)nc1)NO", "note": "[RICOLINOSTAT]", "values": [{"measurement": "pIC50", "setting": "[8]", "value": 5.03}, {"measurement": "pIC50", "setting": "[9]", "value": "< 4.00"}, {"measurement": "half-life at 0.5 µM", "setting": "[10]", "value": 7.5, "unit": "h"}]}
{"smiles": "O=C(NO)c1ccc(CC(=O)N(CCO)c2ccccc2)cc1", "values": [{"measurement": "pIC50", "setting": "[3]", "value": 5.75}, {"measurement": "pIC50", "setting": "[4]", "value": 5.70}]}
{"smiles": "O=C1CN(Cc2ccc(C(=O)NO)cc2)C(=O)[C@@H](Cc2ccccc2)N1", "values": [{"measurement": "pIC50", "setting": "[2]", "value": 8.06}, {"measurement": "pIC50", "setting": "[8]", "value": 4.26}, {"measurement": "pIC50", "setting": "[9]", "value": 4.06}, {"measurement": "IC50 at 72 hrs", "setting": "[11]", "value": "> 100000", "unit": "nM"}, {"measurement": "Ratio IC50", "setting": "[5]", "value": 959}, {"measurement": "Ratio IC50", "setting": "[6]", "value": 4}, {"measurement": "pIC50", "setting": "[3]", "value": 5.08}, {"measurement": "pIC50", "setting": "[4]", "value": 7.51}]}
{"smiles": "COc1cccc2c1C(=O)c1c(O)c3c(c(O)c1C2=O)C[C@@](O)(C(=O)CO)C[C@@H]3O[C@H]1C[C@H](N)[C@H](O)[C@H](C)O1", "note": "[DOXORUBICIN HYDROCHLORIDE]", "values": [{"measurement": "pIC50", "setting": "[12]", "value": 6.59}, {"measurement": "pIC50", "setting": "[13]", "value": 6.82}]}
{"smiles": "O=C(NO)c1ccc(CN2CC(=O)N(Cc3cccc(Cl)c3)[C@H](Cc3ccccc3)C2=O)cc1", "values": [{"measurement": "pIC50", "setting": "[2]", "value": 7.98}, {"measurement": "pIC50", "setting": "[8]", "value": 4.87}, {"measurement": "pIC50", "setting": "[9]", "value": 4.64}, {"measurement": "IC50 at 72 hrs", "setting": "[11]", "value": "> 100000", "unit": "nM"}, {"measurement": "Ratio IC50", "setting": "[5]", "value": 838}, {"measurement": "Ratio IC50", "setting": "[6]", "value": 14}, {"measurement": "pIC50", "setting": "[3]", "value": 5.07}, {"measurement": "pIC50", "setting": "[4]", "value": 6.82}]}
{"smiles": "CN1C(=O)CN(Cc2ccc(C(=O)NO)cc2)C(=O)C1Cc1ccccc1", "note": "(racemic)", "values": [{"measurement": "pIC50", "setting": "[2]", "value": 7.78}]}
{"smiles": "O=C(NO)c1ccc(CN2CC(=O)N(Cc3ccccc3Cl)[C@H](Cc3ccccc3)C2=O)cc1", "values": [{"measurement": "pIC50", "setting": "[2]", "value": 8.00}, {"measurement": "pIC50", "setting": "[8]", "value": 4.92}, {"measurement": "pIC50", "setting": "[9]", "value": 4.63}, {"measurement": "IC50 at 72 hrs", "setting": "[11]", "value": "> 100000", "unit": "nM"}, {"measurement": "half-life at 0.5 µM", "setting": "[10]", "value": 10.1, "unit": "h"}, {"measurement": "Ratio IC50", "setting": "[5]", "value": 823}, {"measurement": "Ratio IC50", "setting": "[6]", "value": 16}, {"measurement": "pIC50", "setting": "[3]", "value": 5.08}, {"measurement": "pIC50", "setting": "[4]", "value": 6.79}]}
{"smiles": "O=C(NO)c1ccc(CN2CC(=O)N(Cc3ccc(Cl)cc3)[C@H](Cc3ccccc3)C2=O)cc1", "values": [{"measurement": "pIC50", "setting": "[2]", "value": 7.93}, {"measurement": "Ratio IC50", "setting": "[5]", "value": 786}, {"measurement": "Ratio IC50", "setting": "[6]", "value": 11}, {"measurement": "pIC50", "setting": "[3]", "value": 5.04}, {"measurement": "pIC50", "setting": "[4]", "value": 6.89}]}
